This excerpt belongs to a sample that is enriched for hits.
Lmaj promast = reduces viability of Leishmania major promastigotes; resazurin fluorescence viability; inhibition, % at 10 µM; hit rate 9% among 200,000; in the data active = inhibition above about 50%;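 note: promastigotes grown with compound for 44 hours at 28 °C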
HSF-1 act = increases HSF-1 driven luciferase reporter signal; activation, % at 9 µM; hit rate 1.7% among 300,000; AID 504408; NIH3T3-HGL HSF-1 luciferase reporter, MG132, 8 h; 100% = twice DMSO control signal;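 active = mean replicate activation of at least 50% with a set share of replicates each reaching 50%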;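 note: 0% = median of the neutral control wells and 100% = twice that signal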
Hsp70 activator = transcriptional activators of Hsp70. HeLa Hsp70 promoter luciferase reporter, luminescence; scaled: vehicle 0, proteasome-inhibitor control 100%. activation, % at 10 µM. hit rate 0.04% among 200,000;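 active = activation above the mean across all tested compounds plus 3 SD, cutoff set per campaign, cut at about 5.5% in these data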;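 note: 100% = MG132 at 30 µM as the positive control and 0% = DMSO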
HSF1 inhib = HSF1 inhibition | hit rate 0.77% among 300,000 | activity change, negative = inhibition, % at 7.5 µM (by protocol) | AID 2098 | NIH3T3-HGL HSE-luciferase, MG132-induced, luminescence 8 h; hits give low values;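 active = more than half of replicate wells show activity change below -50%, luminescence cut by over half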;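 note: luciferase reports HSF-1 transcriptional activity via heat shock element; 0% = median of DMSO wells and -100% = zero luminescence signal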
T cruzi inh = blocks replication of Trypanosoma cruzi; T. cruzi beta-gal in NIH3T3, luminescence, 90 h; inhibition, % (concentration not given with the values); hit rate 1.4% among 300,000; AID 1885;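 active = mean inhibition across valid replicates above about 55%, limit read from the data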;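 note: signal also drops with host cell toxicity which is not excluded here; 0% = plate median of DMSO wells and 100% = zero luminescence signal; higher percent means less beta-gal luminescence so fewer parasites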
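Assay system: NIH/3T3 host cells with β-galactosidase reporter T. cruzi; input: 5,000 host fibroblasts per well; compound: single 50 nL compound addition per well in DMSO; timing: ≥90 h infection period, 3 h prior cell attachment; measured by: GalScreen β-gal luminescence, detergent lysis, 60 min; evaluation: percent inhibition of parasite-derived β-gal signal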
An asterisk follows results filed as active; nt = no result shown.

SMILES	Lmaj promast	HSF-1 act	Hsp70 activator	HSF1 inhib	T cruzi inh
COc1cc(/C=C(\C#N)C(=O)Nc2cccc(C(=O)O)c2)ccc1OCc1ccc(Cl)cc1	nt	113*	nt	75	-11
CC1=NC(C#N)=C(C#N)NC(C)(C)C1	-7	9	0	-2	-2
Cc1cc(C)cc(NC(=O)CS(=O)(=O)c2cccc3nsnc23)c1	nt	-16	nt	4	-11
O=C(Nc1nc2ccc(SC(F)F)cc2s1)c1ccc(NS(=O)(=O)c2ccc(F)c(F)c2)cc1	69*	29	0	14	14
O=C(Nc1ncc(S(=O)(=O)c2ccc([N+](=O)[O-])cc2)s1)c1cccnc1	nt	22	nt	-2	10
Cc1ccc(C(=O)NCC(=O)NCCc2ccc(S(N)(=O)=O)cc2)s1	nt	4	nt	1	-4
Oc1ccc(C=Nc2ccccc2-c2nc3ccccc3[nH]2)cc1	13	34	0	18	12
O=C(NC12CC3CC(CC(C3)C1)C2)c1cc(F)c(F)c(F)c1F	nt	7	nt	-8	2
Cc1ccc(NC(=O)c2nn(C34CC5CC(CC(C5)C3)C4)cc2[N+](=O)[O-])cc1	59*	2	0	7	37
CCN(CC)C(=O)Oc1ccc(Br)cc1C(=O)Nc1ccc(F)cc1F	nt	72*	nt	38	8
CCCCn1c(=N)n(CC(O)COc2cccc(C)c2)c2ccccc21 (centres undefined)	100*	17	0	-4	44
COc1ccc(C2(CCN)CC(C)N(C)CC2C)cc1 (centres undefined)	-3	-7	0	-12	1
CC1CCN(C(c2ccc(N(C)C)cc2)c2nnnn2Cc2ccccc2)CC1 (centres undefined)	6	66*	0	48	19
c1ccc(Nc2nc(-c3ccncc3)cs2)cc1	7	32	0	21	65*
CCSc1nnc(NC(=O)C2CCN(S(=O)(=O)c3ccccc3C(F)(F)F)CC2)s1	55*	2	0	3	20
CCOC(=O)C1CCCN(C2CCN(Cc3nc(-c4ccccc4)no3)CC2)C1 (centres undefined)	73*	-11	0	-11	70*
O=C(Nc1nc2cc3c(cc2s1)OCCO3)C1=COCCO1	nt	-75	nt	-66*	-5
CCOC(=O)c1cc(CC)sc1NC(=O)CN1C(=O)C(=O)N(CC(C)C)C1=O	nt	15	nt	1	-15
CN(C)CCN(C(=O)c1ccc2ccccc2c1)c1nc2ccc(F)cc2s1	nt	10	nt	15	31
Cc1occc1C(=O)N/N=C/C(Br)=C/c1ccccc1	3	314*	0	207	-16
O=C(NCC(c1cccs1)N1CCOCC1)c1ccc(Cl)c(S(=O)(=O)N2CCOCC2)c1 (centres undefined)	nt	-6	nt	-2	4
COc1ccc(C(=O)C2CCCN(Cc3cccn3-c3ccccn3)C2)c(OC)c1 (centres undefined)	92*	18	0	-1	35
CCc1noc(C)c1C(=O)Nc1cc(S(=O)(=O)N2CCOCC2)ccc1OCC(F)(F)F	nt	-8	nt	3	-1
CC(=O)c1nn(-c2cccc(C)c2)cc1C(=O)c1cccc(Br)c1	nt	-5	nt	-3	nt
COc1ccccc1C(=O)NC(CCSC)C(=O)OC(C)C(=O)NC1CC1 (centres undefined)	nt	-1	nt	4	-9
SMILES	Lmaj promast	HSF-1 act	Hsp70 activator	HSF1 inhib	T cruzi inh
Cc1ccc(C)c(NC(=O)CSc2nc3ccc(N4C(=O)c5ccccc5C4=O)cc3s2)c1	99*	9	0	12	2
COc1cc(NC(=O)c2cccc(Cl)c2)ccc1NC(=O)c1cccs1	4	nt	0	nt	nt
N/C(=N\OC(=O)C1CCCCC1)c1ccc(Br)cc1	nt	57*	nt	17	-17
O=C(NCC1CCCCC1)c1cccc(Br)c1	nt	17	nt	-2	0
C#CCn1c(S(=O)(=O)Cc2ccc(F)cc2)nc(-c2ccccc2)c1-c1ccccc1	96*	26	0	23	31
CC(C)(CC(=O)O)CC(=O)N1CCCN(c2nccc(C(F)(F)F)n2)CC1	nt	3	nt	0	-4
Cc1ccc(C(=O)C(C)Oc2cccc(NC(=O)c3ccco3)c2)cc1 (centres undefined)	97*	17	0	-2	10
Cc1ccc2nc(-c3ccccc3NC(=O)CCC(=O)O)c(=O)[nH]c2c1	nt	-80	nt	-74*	-17
COc1ccccc1N1CC(C)(C)C(=O)N(C(=O)c2ccc(C)cc2)C1=S	nt	2	nt	6	-26
CCCOc1ccc(NC(=O)CC2C(=O)N(CC)C(=S)N2CCNC(C)=O)cc1 (centres undefined)	-8	-7	0	-3	-16
COC(=O)C(Cc1ccccc1)NC(=O)CCCC(=O)NCc1cccc(OC)c1 (centres undefined)	nt	-3	nt	-8	-9
O=C(/C=C/c1cccs1)Nc1ccc(N2CCOCC2)c(S(=O)(=O)Nc2cc(Cl)ccc2Cl)c1	11	-2	0	4	17
CC(=O)c1ccc(NC(=O)CNCc2cccs2)cc1	nt	21	nt	24	7
CCOc1ccc(C(=O)Nc2nc3ccccc3[nH]2)cc1OCC	52*	6	0	-2	18
CCCCc1nc2ccccc2c(N)c1CCC (tested in a mixture with another compound)	95*	21	-1	-4	47
CN1CCN(C(=S)c2ccc(Cl)cc2)CC1	90*	2	-1	0	-9
CCc1c(C)sc(NC(=O)Cc2ccccc2OC)c1C(=O)N1CCOCC1	nt	-6	nt	0	8
COc1ccc2[nH]c(=O)c(CN(Cc3cccs3)S(=O)(=O)c3c(C)ccc4nsnc34)cc2c1	98*	-69	0	-64*	6
CC(O)c1nc2ccccc2n1CCCOc1ccccc1 (centres undefined)	nt	1	nt	2	-7
Cc1ccc(NC(=S)N(CCN(C)C)C(C)c2cccnc2)cc1 (centres undefined)	27	17	-1	9	27
Cc1ccc(Nc2nc(N)c([N+](=O)[O-])c(N3CCOCC3)n2)cc1	-1	-2	0	-1	-20
CCCC(C)C(=O)Nc1nc(C)c(-c2csc(Nc3ccccc3OC)n2)s1 (centres undefined)	96*	-12	0	-1	-12
NC(=O)NC(=O)COC(=O)/C=C/c1cccc(Br)c1	5	0	0	-8	-3
O=C(NCCc1ccccc1)C1CC(=O)N(C2CCCCC2)C1 (centres undefined)	nt	-6	nt	-7	-11
COc1ccc(C(=O)/C=C/C(=O)N(Cc2ccccc2OC)C(C(=O)NC2CCCCC2)c2ccncc2)c(O)c1 (centres undefined)	99*	26	0	7	23
CCn1c(Cc2ccccc2)nnc1SCc1ccc([N+](=O)[O-])cc1	-3	8	0	-6	-3
COc1cccc(NC(=O)N2CCN(c3cccc(C)c3C)CC2)c1	81*	10	0	10	3
